One assay concerns Wickerhamomyces anomalus. In words: Antimicrobial activity against Pichia anomala DSM 6766 after 16 to 48 hrs by serial dilution method. Type of assay: functional. The gist of the method: (§1)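 Yeasts and filamentous fungi were tested by serial dilution in 96-well plates in YMG medium. Inoculum was adjusted to 6.7 × 10^5 cells/mL. Highest tested level was 67 μg/mL (from 20 μL of 1 mg/mL stock) or 100 μg/mL (from 20 μL of 1.5 mg/mL stock). Ethanol (20 μL) was the negative control.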

The next assay has as its system Yamadazyma tenuis. Briefly: Antimicrobial activity against Candida tenuis MUCL 29892 after 16 to 48 hrs by serial dilution method. The class given is functional. The procedure, abridged:
as §1

In the next assay the test system is Mucor hiemalis. In words: Antimicrobial activity against Mucor hiemalis DSM 2656 after 16 to 48 hrs by serial dilution method. The class given is functional. The gist of the method:
as §1

A further assay has as its system Mucor plumbeus. In words: Antimicrobial activity against Mucor plumbeus MUCL 49355 after 16 to 48 hrs by serial dilution method. The class given is functional. The gist of the method: as §1
Assay [1] concerns Schizosaccharomyces pombe. Briefly: Antimicrobial activity against Schizosaccharomyces pombe DSM 70572 after 16 to 48 hrs by serial dilution method. The class given is functional, organism-based. The procedure, abridged:
as §1

In another assay the test system is Candida albicans. In words: Antimicrobial activity against Candida albicans DSM 1665 after 16 to 48 hrs by serial dilution method. Type of assay: functional. The gist of the method: as §1
In the next assay the test system is Rhodotorula glutinis. Briefly: Antimicrobial activity against Rhodotorula glutinis DSM 10134 after 16 to 48 hrs by serial dilution method. Type of assay: functional. The gist of the method: as §1
In a further assay the test system is Staphylococcus aureus. Briefly: Antimicrobial activity against Staphylococcus aureus DSM 346 after 16 to 48 hrs by serial dilution method. The class given is functional. The procedure, abridged: (§2)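 Inoculum was adjusted to 6.7 × 10^5 cells/mL. Top concentration was 67 μg/mL (20 μL of 1 mg/mL stock) or 100 μg/mL (20 μL of 1.5 mg/mL stock). Ethanol (20 μL) served as negative control.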

Another assay concerns Micrococcus luteus. In words: Antimicrobial activity against Micrococcus luteus DSM 1790 after 16 to 48 hrs by serial dilution method. The class given is functional. The procedure, abridged: as §2
For the next assay, the system named is Escherichia coli. Briefly: microbe, parasite or virus in culture. The conditions noted are these: DSM 498.
For a further assay, the system named is Bacillus subtilis. In words: Antimicrobial activity against Bacillus subtilis DSM10 after 16 to 48 hrs by serial dilution method. The class given is functional. The gist of the method: as §2
In assay [2] the test system is Mycolicibacterium smegmatis. In words: Antimicrobial activity against Mycobacterium smegmatis DSM 44200 after 16 to 48 hrs by serial dilution method. The class given is functional. The procedure, abridged: as §2
A further assay has as its system L929. In words: Cytotoxicity against mouse L929 cells after 5 days by MTT assay. The note with it: L929, 120 h. Type of assay: functional, cell-based. The gist of the method: (§3)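 Mouse fibroblast L929 and HeLa-derived KB3.1 cells were seeded at 6 × 10^3 cells/well in 96-well plates. Cells were exposed to compounds for 5 days, and IC50 was determined.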
Another assay relates to KB 3-1. In words: Cytotoxicity against human KB3-1 cells after 5 days by MTT assay. Type of assay: functional, cell-based. The note with it: KB 3-1, 120 h. The procedure, abridged: as §3

Values after ≈ are worked out from the molar mass of the structure shown. Active and inactive are the calls of the source. The rule behind the calls is not given here.

In the case of NYSTATIN, the MIC in the assay on Wickerhamomyces anomalus was 16.7 µg/mL; in the assay with Yamadazyma tenuis, 12.5 µg/mL; with Mucor hiemalis it was 16.7 µg/mL; in the assay on Mucor plumbeus, 12.5 µg/mL; in [1], 16.7 µg/mL; against Candida albicans, 16.7 µg/mL. This compound also gave an MIC against Rhodotorula glutinis of 16.7 µg/mL.

As to `CN(C)[C@@H]1C(O)=C(C(N)=O)C(=O)[C@@]2(O)C(O)=C3C(=O)c4c(O)cccc4[C@@](C)(O)[C@H]3[C@H](O)[C@@H]12` [OXYTETRACYCLINE], the MIC was 6.7 µg/mL (≈ 14.6 µM) in the assay on Staphylococcus aureus and 0.4 µg/mL (≈ 0.869 µM) in the assay on Micrococcus luteus.

`O=C(O)c1cn(C2CC2)c2cc(N3CCNCC3)c(F)cc2c1=O` [CIPROFLOXACIN] yielded an MIC against Escherichia coli of 3.1 µg/mL (≈ 9.36 µM).

On to `C[C@@H]1CO[C@@H]2C3=C(CC4[C@H](C(=O)O)CCC5[C@@H]1CC[C@]452)C(=O)C(SC[C@H](O)C(=O)O)=CC3=O` (stereo partly specified), for which the result in the assay with Wickerhamomyces anomalus, in the assay on Staphylococcus aureus, in the assay on Yamadazyma tenuis, in the assay on Micrococcus luteus, in the assay with Mucor hiemalis and with Mucor plumbeus was inactive. In addition, the outcome (with Bacillus subtilis; in assay [2]; in assay [1]; in the assay on Candida albicans; with Rhodotorula glutinis) was inactive.

As to `CC(=O)N[C@@H](CSC1=CC(=O)C2=C(CC3[C@H](C(=O)O)CCC4[C@@H]5CC[C@]34[C@@H]2OC[C@H]5C)C1=O)C(=O)O` (stereo partly specified), the MIC against Wickerhamomyces anomalus (Hansenula anomala) was found to be 66.7 µg/mL (≈ 129 µM); against Yamadazyma tenuis, 100 µg/mL (≈ 193 µM); in the assay with Rhodotorula glutinis, 33.3 µg/mL (≈ 64.3 µM). Besides, the result (in the assay with Staphylococcus aureus; with Micrococcus luteus; in the assay with Mucor hiemalis; with Mucor plumbeus; in the assay on Bacillus subtilis; in assay [2]) was inactive. For the same compound, the result (in assay [1]; in the assay on Candida albicans) was inactive.

Turning to `C[C@@H]1CO[C@@H]2C3=C(CC4[C@H](C(=O)O)CCC5[C@@H]1CC[C@]452)C(=O)C=CC3=O` (stereo partly specified), the MIC with Wickerhamomyces anomalus (Hansenula anomala) amounted to 66.7 µg/mL (≈ 187 µM); in the assay on Staphylococcus aureus, 33.3 µg/mL (≈ 93.4 µM); in the assay with Yamadazyma tenuis, 25 µg/mL (≈ 70.1 µM); in the assay with Micrococcus luteus, 66.7 µg/mL (≈ 187 µM); against Mucor hiemalis, 8.3 µg/mL (≈ 23.3 µM); with Mucor plumbeus it was 100 µg/mL (≈ 281 µM). The MIC in the assay with Bacillus subtilis amounted to 50 µg/mL (≈ 140 µM); against Candida albicans, 33.3 µg/mL (≈ 93.4 µM); with Rhodotorula glutinis it was 16.7 µg/mL (≈ 46.9 µM). Further, the result in assay [2] and in assay [1] was inactive. The results for the half-maximal inhibitory concentration (IC50) with L929 and in the assay on KB 3-1 were 7.5 µg/mL (≈ 21 µM) and 8.5 µg/mL (≈ 23.8 µM), respectively.

For the compound `CC1(C)S[C@@H]2[C@H](NC(=O)Cc3ccccc3)C(=O)N2[C@H]1C(=O)O` [PENICILLIN G], the MIC against Bacillus subtilis is 6.3 µg/mL (≈ 18.8 µM).

Take `C[C@@H]1CO[C@@H]2C3=C(C(=O)C=CC3=O)[C@H]3OC(=O)[C@@H]4CC[C@H]5[C@@H]1CC[C@@]25[C@@H]34` (racemic): the MIC stood at 66.7 µg/mL (≈ 188 µM) against Wickerhamomyces anomalus (Hansenula anomala); 66.7 µg/mL (≈ 188 µM) against Staphylococcus aureus; 100 µg/mL (≈ 282 µM) with Yamadazyma tenuis; 16.7 µg/mL (≈ 47.1 µM) against Mucor hiemalis; 100 µg/mL (≈ 282 µM) in the assay on Mucor plumbeus; 100 µg/mL (≈ 282 µM) with Bacillus subtilis. The compound also came in with an MIC in the assay with Rhodotorula glutinis of 33.3 µg/mL (≈ 94 µM). For the same compound, the result (with Micrococcus luteus; in [2]; in assay [1]; in the assay on Candida albicans) was inactive. For the same compound, the IC50 with L929 came to 2.2 µg/mL (≈ 6.21 µM); with KB 3-1, 2.8 µg/mL (≈ 7.9 µM).

Turning to `NC[C@H]1O[C@H](O[C@H]2[C@H](O)[C@@H](O[C@H]3O[C@H](CO)[C@@H](O)[C@H](N)[C@H]3O)[C@H](N)C[C@@H]2N)[C@H](O)[C@@H](O)[C@@H]1O` [KANAMYCIN], in assay [2], the MIC was determined as 0.4 µg/mL (≈ 0.826 µM).

Regarding `C[C@@H]1CO[C@@H]2c3c(O)cc4scnc4c3C[C@H]3[C@H](C(=O)O)CC[C@H]4[C@@H]1CC[C@@]243`, the MIC in the assay on Wickerhamomyces anomalus (Hansenula anomala) worked out at 66.7 µg/mL (≈ 167 µM); in the assay on Yamadazyma tenuis, 100 µg/mL (≈ 250 µM); against Rhodotorula glutinis it was 33.3 µg/mL (≈ 83.4 µM). Also, the result (with Staphylococcus aureus; in the assay with Micrococcus luteus; in the assay on Mucor hiemalis; in the assay on Mucor plumbeus; in the assay with Bacillus subtilis; in assay [2]) was inactive. Moreover, the result (in assay [1]; in the assay on Candida albicans) was inactive.

Source of the values: ChEMBL document CHEMBL4138273, “Cysteine-Derived Pleurotin Congeners from the Nematode-Trapping Basidiomycete Hohenbuehelia grisea” (J Nat Prod, 2018).
